PMC3690275 (Journal of medicinal chemistry, 2013)

Assays:
[1] = thermodynamic solubility assay; assay type: physicochemical; conditions: PBS pH 7.4, relative to compound 1
[2] = system: INS-1E β-cells; assay: caspase-3/7 assay in INS-1E β-cells; assay type: cell-based, rat
Method in brief: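 Rat INS-1E β-cells co-treated with a cytokine mixture and the test compound over a dose range; caspase-3/7 activity read after 48 h. IC50 is fitted from triplicate dose-responses. Maximum activity is expressed as % rescue from cytokine-induced caspase-3/7 activation. For the cytokine-optimization runs, values are the mean ± standard error of three independent experiments with six replicates each.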

[3] = system: STAT1; assay type: cell-based, rat; conditions: co-treatment with IFN-γ, 30 min, immunofluorescence imaging

C[C@@H]1CN([C@@H](C)CO)C(=O)c2cccc(NC(=O)Nc3cccc4ncccc34)c2O[C@H]1CN(C)S(=O)(=O)c1ccc2c(c1)OCCO2 [Compound 7f]
fold increase in solubility compared to 1 [1]: 1400 fold

C[C@@H]1CN([C@@H](C)CO)C(=O)c2cccc(NC(=O)N(C)c3cccc4ccccc34)c2O[C@H]1CN(C)S(=O)(=O)c1ccc2c(c1)OCCO2 [Compound 7b]
fold increase in solubility compared to 1 [1]: 110 fold

C[C@@H]1CN([C@@H](C)CO)C(=O)c2cccc(NC(=O)Nc3cccc4ccccc34)c2O[C@H]1CN(C)S(=O)(=O)c1ccc2c(c1)OCCO2 [Compound 1]
protective effect in the caspase assay ([2]; condition A: standard concentrations of cytokines): small protective effect | rescue efficacy in the caspase assay ([2]; condition B: IL-1β and TNF-α lowered 20- and 10-fold, IFN-γ increased 4-fold): higher rescue efficacy | reduction of caspase activity ([2]; condition C (IFN-γ 500 ng/mL), INS-1E β-cells, 48 h): 74% | effect on IFN-γ-induced nuclear localization of STAT1 [3]: nearly abolished this nuclear localization of STAT1

C[C@@H]1CN([C@@H](C)CO)C(=O)c2cccc(NC(=O)Nc3cccc4cccnc34)c2O[C@H]1CN(C)S(=O)(=O)c1ccc2c(c1)OCCO2 [Compound 7i, N-(((2R,3R)-5-((S)-1-hydroxypropan-2-yl)-3-methyl-6-oxo-10-(3-(quinolin-8-yl)ureido)-3,4,5,6-tetrahydro-2H-benzo[b][1,5]oxazocin-2-yl)methyl)-N-methyl-2,3-dihydrobenzo[b][1,4]dioxine-6-sulfonamide]
effect on IFN-γ-induced nuclear localization of STAT1 [3]: nearly abolished this nuclear localization of STAT1

C[C@@H]1CN([C@@H](C)CO)C(=O)c2cccc(NC(=O)NCc3cccc4ccccc34)c2O[C@H]1CN(C)S(=O)(=O)c1ccc2c(c1)OCCO2 [Compound 7a]
activity in the caspase assay (in words) ([2]; INS-1E β-cells): inactive | effect on IFN-γ-induced nuclear localization of STAT1 [3]: did not inhibit nuclear translocation of STAT1
